Experiments:
[1] = species on record: Homo sapiens; test: Translational activity in human immature DC assessed as luciferase mRNA activity after 72 hrs by bioluminescence assay relative to m2 7,3'-OGpppG; type: functional
How it was run: (§1)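 Luciferase-coding mRNAs made by T7 RNA polymerase in vitro transcription with the respective cap, electroporated into human immature dendritic cells. Luciferase activity measured over 72 h after electroporation, duplicate measurements. Mathematical modeling of the time course gave translational efficiency, time of maximal protein expression and total protein expression.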

[2] = species on record: Oryctolagus cuniculus; test: Translational activity in Flexi rabbit reticulocyte lysate assessed as luciferase mRNA activity after 60 mins relative to m7GpppG; type: functional
How it was run: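 Luciferase mRNAs capped by in vitro transcription, added at several concentrations to rabbit reticulocyte lysate optimized for cap-dependent translation. Luminometry of luciferase activity 60 min after mRNA addition. Translation efficiency taken from slope of luciferase activity versus mRNA concentration, averaged over replicate experiments.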

[3] = Translational activity in human immature DC assessed as time point of maximal protein expression by bioluminescence assay; type: functional; how it was run: as §1
[4] = biological target: Eukaryotic translation initiation factor 4E (Mus musculus) (UniProt P63073); test: Binding affinity to mouse eIF4E by fluorescence quenching assay
Chain of Eukaryotic translation initiation factor 4E (Mus musculus) (P63073 whole entry): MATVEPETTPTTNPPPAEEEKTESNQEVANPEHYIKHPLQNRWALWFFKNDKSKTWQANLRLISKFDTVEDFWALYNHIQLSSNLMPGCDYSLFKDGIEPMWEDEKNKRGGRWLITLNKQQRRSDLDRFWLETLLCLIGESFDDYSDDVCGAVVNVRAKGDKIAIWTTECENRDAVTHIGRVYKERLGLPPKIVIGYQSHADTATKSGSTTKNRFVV
How it was run: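 Murine eIF4E titrated with cap analog solution; intrinsic Trp fluorescence quenching recorded at 337 nm with excitation at 280 nm. Equilibrium association constant (KAS) of the cap analog–eIF4E complex derived from the titration curves.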

[5] = Translational activity in human immature DC assessed as total protein expression after 72 hrs by bioluminescence assay relative to m2 7,3'-OGpppG; type: functional; how it was run: as §1
[6] = Drug degradation in aqueous buffer at pH 2 after 4.5 hrs by RP HPLC analysis; type: physicochemical; settings: pH 2, 4.5 h
How it was run: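 Isopropylidene removal done in aqueous buffer at pH 2, 37 °C, for 4.5 h. Reaction progress followed by RP HPLC.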

With C[n+]1cn([C@@H]2O[C@H](COP(=O)([O-])OP(=O)(S)OP(=O)(O)OC[C@H]3O[C@@H](n4cnc5c(=O)[nH]c(N)nc54)[C@H](O)[C@@H]3O)[C@@H]3OC(C)(C)O[C@H]32)c2nc(N)nc(O)c21 (mixture of isomers; 2b) [listing 1 of 2 here] the Ratio [1] was 1.08, the Ratio [2] was 1.16 and the TIME [3] was 8.9 h. For the same compound, the Ka [4] was 9.2 µM⁻¹ and the Ratio [5] was 0.97.
C[n+]1cn([C@@H]2O[C@H](COP(=O)(O)OP(=O)([O-])OP(=O)(O)OC[C@H]3O[C@@H](n4cnc5c(=O)[nH]c(N)nc54)[C@H](O)[C@@H]3O)[C@@H]3OC(C)(C)O[C@H]32)c2nc(N)nc(O)c21 showed a Ratio [2] of 0.8 and a Ka [4] of 2.9 µM⁻¹.
C[n+]1cn([C@@H]2O[C@H](COP(=O)([O-])OP(=O)(S)OP(=O)(O)OC[C@H]3O[C@@H](n4cnc5c(=O)[nH]c(N)nc54)[C@H](O)[C@@H]3O)[C@@H]3OC(C)(C)O[C@H]32)c2nc(N)nc(O)c21 (mixture of isomers; 2a) showed a Ratio [1] of 1.23, a Ratio [2] of 1.33 and a TIME [3] of 11.1 h. For the same compound, the Ka [4] was 5.6 µM⁻¹ and the Ratio [5] was 1.62.
In the case of CO[C@H]1[C@@H](O)[C@H](n2c[n+](C)c3c(O)nc(N)nc32)O[C@@H]1COP(=O)(O)OP(=O)([O-])OP(=O)(O)OC[C@H]1O[C@@H](n2cnc3c(=O)[nH]c(N)nc32)[C@H](O)[C@@H]1O, the Ratio [2] is reported as 1.32, the TIME [3] is reported as 9.25 h and the Ka [4] is reported as 10.2 µM⁻¹.
With C[n+]1cn([C@@H]2O[C@H](COP(=O)([O-])OP(=O)(S)OP(=O)(O)OC[C@H]3O[C@@H](n4cnc5c(=O)[nH]c(N)nc54)[C@H](O)[C@@H]3O)[C@@H]3OC(C)(C)O[C@H]32)c2nc(N)nc(O)c21 (mixture of isomers; 2b) [listing 2 of 2 here] the Stability [6] was “Stable”.

Reference: ChEMBL document CHEMBL2396523, “The synthesis of isopropylidene mRNA cap analogs modified with phosphorothioate moiety and their evaluation as promoters of mRNA translation” (Bioorg Med Chem Lett, 2013)
